From publication PMC10983000 (Journal of Medicinal Chemistry, 2024)

Columns and labels:
[1] = test system: pAKT in T47D (PI3Kα^H1047R) cells; experiment: pAKT AlphaLISA assay, T47D; assay type: cell-based; conditions: for IC50: Homo sapiens, T47D, 24 h, read-out: pAKT AlphaLISA IC50 T47D, T47D (PI3Kα^H1047R), inhibition of pAKT formation after 24 h of treatment
[2] = test system: pAKT in SKBR3 (PI3Kα^WT) cells; experiment: pAKT AlphaLISA assay, SKBR3; assay type: cell-based; conditions: Homo sapiens, SK-BR-3, 24 h, read-out: pAKT AlphaLISA IC50 SKBR3
[3] = test system: T47D (PI3Kα^H1047R) cells; experiment: Viability assay; assay type: cell-based; conditions: for viability selectivity 1047R/WT IC50: T47D vs SKBR3 viability IC50
Mouse pharmacokinetics = assay type: in vivo, CD-1 Mouse
Rat pharmacokinetics = assay type: in vivo; conditions: male, Sprague-Dawley, plasma, iv, 3 mg/kg
[4] = Intrinsic clearance in human hepatocytes; assay type: in vitro ADME
[5] = Intrinsic clearance in mouse hepatocytes; assay type: in vitro ADME
In short: (§1)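 CLint was derived by scaling in vitro half-lives measured in pooled hepatocytes.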

[6] = Metabolite ID in human hepatocytes; assay type: in vitro ADME
[7] = test system: pAKT in HCC1954 tumors (PI3Kα^H1047R); experiment: Single dose pharmacodynamic study, HCC1954 tumor model; assay type: in vivo, mouse; conditions: PO 100 or 300 mg/kg single dose
In short: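 Mice carried xenografts of HCC1954, an ER-/HER2+ human breast tumour line with endogenous PI3Kα H1047R. They received a single dose of test compound, and tumour pAKT modulation was measured at 1 h and at 8 h post dose.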

[8] = Intrinsic clearance in dog hepatocytes; assay type: in vitro ADME
In short: as §1

[9] = Intrinsic clearance in rat hepatocytes; assay type: in vitro ADME
In short: as §1

| IC50 [1] [µM] | IC50 [2] [µM] | Compound | other results |
| --- | --- | --- | --- |
| > 10 | > 10 | Cc1cc([C@@H](C)Nc2ccccc2C(=O)O)c2nc(N3CCCCC3)c(C(N)=O)c(=O)n2c1 [Compound 14] |  |
| 0.003 | 1.47 | Cc1cc([C@@H](C)Nc2ccccc2C(=O)O)c2nc(N3CCCCC3)c(C)c(=O)n2c1 [Compound 8] | viability selectivity 1047R/WT IC50 [3]: > 83 |
| 0.003 | 3.19 | Cc1cc([C@@H](C)Nc2ccccc2C(=O)O)c2oc(N3CCC(C)(C)CC3)c(C)c(=O)c2c1 [Compound 4, reference compound] |  |
|  |  | Cc1cc([C@@H](C)Nc2ccccc2C(=O)O)c2nc(N3CCC(F)(F)CC3)c(C#N)c(=O)n2c1 [Compound 17, (R)-2-((1-(3-Cyano-2-(4,4-difluoropiperidin-1-yl)-7-methyl-4-oxo-4H-pyrido[1,2-a]pyrimidin-9-yl)ethyl)amino)benzoic Acid] | clearance (Mouse pharmacokinetics; female, CD-1, mouse, plasma, iv, 3 mg/kg): 180 mL/min/kg; bioavailability in rodents (Mouse pharmacokinetics; rodents (mouse and rat)): 48–57 %F; clearance (Rat pharmacokinetics): 46 mL/min/kg; fold decrease of intrinsic clearance in human hepatocytes compared to 12 [4]: 3 fold; CLint scaled [5]: 304 mL/min/kg; metabolite identified in human hepatocytes [6]: glucuronidation of the benzoic acid was the only discernible metabolite; pAKT inhibition after oral dosing [7]: negligible inhibition of pAKT; CLint scaled [8]: 104 mL/min/kg; CLint scaled [9]: 70 mL/min/kg |
| 0.028 | > 10 | Cc1cc([C@@H](C)Nc2ccccc2C(=O)O)c2nc(N3CCCCC3)c(C(F)(F)F)c(=O)n2c1 [Compound 13] |  |
| 2.54 |  | Cc1cc(C(C)Nc2ccccc2C(=O)O)c2nc(N3CCCCC3)ncc2c1 (stereo not shown) [Compound 10] |  |
| 0.0003 | > 10 | Cc1cc([C@@H](C)Nc2ccccc2C(=O)O)c2nc(N3CCCCC3)c(F)c(=O)n2c1 [Compound 11] |  |
| 0.179 |  | Cc1cc(C(C)Nc2ccccc2C(=O)O)c2nc(N3CCC(C)(C)CC3)n(C)c(=O)c2c1 (stereo not shown) [Compound 9] | fold decrease in potency (viability) compared to compound 4 ([3]; T47D viability): 39 fold |
| 0.332 | 0.115 | Cc1ccccc1C1NC(=O)c2cc(NC3COC3)cc(NC(=O)c3csc4ccccc34)c21 (stereo not shown) [Compound 5, reference compound] |  |
| 0.015 |  | Cc1cc([C@@H](C)Nc2ccc(Cl)cc2C(=O)O)c2nc(N3CCC(F)(F)CC3)c(C#N)c(=O)n2c1 [Compound 24] |  |
| 0.001 | 4.74 | Cc1cc([C@@H](C)Nc2ccccc2C(=O)O)c2nc(N3CCCCC3)c(C#N)c(=O)n2c1 [Compound 12] | fold more stable in human hepatocytes than 8 ([4]; Clint human hepatocytes): 4 fold; fold more potent than 8 ([1]; pAKT T47D): 3 fold |
| 0.078 | 5.89 | Cc1cc([C@@H](C)Nc2ccccc2C(=O)O)c2nc(N3CCCCC3)cc(=O)n2c1 [Compound 7] | viability selectivity 1047R/WT IC50 [3]: > 9 |
|  |  | Cc1cc([C@@H](C)Nc2ccccc2C(=O)O)c2nc(C3CCC(F)(F)CC3)c(C#N)c(=O)n2c1 [Compound 19] | fold loss in potency in T47D cellular viability assay ([3]; on replacing the piperidine nitrogen (4,4-difluorocyclohexane)): 5 fold |
